Most compounds without a hit are left out; they make up all but 0.95% or so of the library.
Furin inhibitor = human furin inhibitors, primary screen, biochemical, fluorescence intensity; P09958; purified furin, fluorogenic substrate cleavage; inhibition, % at 20 µM or 30 µM; actives 0.061% (n = 220,000); AID 463115, 2010; in the data active = inhibition above about 25%
ABCG2 block = ABCG2 efflux pump inhibitors, primary screen, multiplex with ABCB1, IgMXP3 cells, flow cytometry; JC-1 efflux; inhibition, % at 6.6 µM; Broad substrate specificity ATP-binding cassette transporter ABCG2 (Homo sapiens), Q9UNQ0; actives 0.1% (n = 190,000); AID 1325, 2008;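 active = inhibition above 80%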;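 note: 0% = DMSO and 100% = nicardipine control wells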
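material = IgMXP3 (ABCG2) plus far-red-tagged CCRF-Adr (ABCB1) cells | amount = 3 million cells/mL, equal mix of both lines | also added = JC-1 transporter substrate | dosing = one concentration, 6.6 µM final | schedule = 10 min at 25 °C | measured by = flow cytometric JC-1 green MFI at 530 nm | read-out basis = percent efflux inhibition, scaled nicardipine 100% to DMSO 0%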
Arbovirus inh = antivirals against arbovirus infection, primary screen, cell-based, full library, 10K replicate subset; actives 0.37% (n = 200,000); arbovirus infection cell-based antiviral screen; inhibition, % at 10 µM; in the data active = inhibition above about 30%
ABCB1 inh = ABCB1 efflux pump inhibitors, primary screen, cell-based, multiplex, flow cytometry, ABCG2 counter-screen | ATP-dependent translocase ABCB1 (Homo sapiens), P08183 | CCRF-Adr cells, JC-1 efflux | inhibition, % at 6.6 µM | actives 0.067% (n = 190,000) | AID 1326, 2008; in the data active = inhibition above about 40%;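 note: 0% = vehicle and 100% = reference inhibitor; higher value means more JC-1 retained so stronger ABCB1 efflux block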
HSV augment = enhancers of HSV replication in host cells, fold increase, host cell viability | HSV replication augmentation in cells | maximum fold increase | actives 0.005% (n = 220,000) | AID 1956, 2009; in the data active = maximum fold increase above about 1.5; inconclusive = no clear call, values can overlap the other calls; tested in PC3 cells
p47phox inh = p47phox/p22phox peptide binding inhibitors, primary screen, biochemical, uHTS, NADPH oxidase regulatory subunit; fluorescence polarization, 2 h; inhibition, % at 24.7 µM; Neutrophil cytosol factor 1 (Homo sapiens), P14598; AID 1274, 2008; actives 0.53% (n = 220,000);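 active = inhibition above about 30%, limit read from the data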;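 note: 0% = p47phox with labelled peptide and 100% = labelled peptide alone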
Target sequence (P14598 whole entry, looked up): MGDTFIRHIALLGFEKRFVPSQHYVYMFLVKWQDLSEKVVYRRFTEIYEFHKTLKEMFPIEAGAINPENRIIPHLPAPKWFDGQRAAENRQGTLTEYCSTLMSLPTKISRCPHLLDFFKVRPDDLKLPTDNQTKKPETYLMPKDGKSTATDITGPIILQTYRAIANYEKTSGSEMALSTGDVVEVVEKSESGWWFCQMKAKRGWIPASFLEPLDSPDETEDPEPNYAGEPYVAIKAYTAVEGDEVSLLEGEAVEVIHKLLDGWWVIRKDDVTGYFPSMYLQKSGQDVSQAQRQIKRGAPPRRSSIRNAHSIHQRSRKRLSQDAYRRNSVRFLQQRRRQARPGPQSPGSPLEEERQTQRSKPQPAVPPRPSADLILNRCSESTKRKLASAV
Numbers without * were called inactive; i = inactive; ? = inconclusive; nt = no result shown; + = active, no number.

SMILES	Furin inhibitor	ABCG2 block	Arbovirus inh	ABCB1 inh	HSV augment	p47phox inh
COc1ccc(C2=Nn3c(nnc3-c3ccncc3)SC2)cc1OC	-8.0	5.0	49.1*	0.4	i	18.7
O=Cc1cnc(N2CCOCC2)nc1	4.7	21.2	6.2	1.5	i	-5.7
Cc1cc(C)nc(SCc2ccc(C(=O)N/N=C/c3ccncc3)cc2)n1	-3.4	13.5	-2.4	0.3	i	-10.8
CCOC(=O)C1=C(c2ccccc2)NC(=O)NC1c1cc(Cl)c(O)c(OC)c1 (stereo not drawn)	-18.9	-1.5	0.4	-0.3	i	-3.8
COc1ccccc1NC(=O)COC(=O)c1ccccc1OCC(=O)Nc1ccc(SC(F)F)cc1	-21.7	68.5	-8.5	2.5	i	-12.0
On1nnc2ccc3ccccc3c21	-17.3	5.1	3.4	0.2	i	-5.7
CCOc1ccc(NC(=O)CN2C(=O)/C(=C3\SC(=S)N(C4CCS(=O)(=O)C4)C3=O)c3ccccc32)cc1 (stereo not drawn)	-2.3	nt	nt	nt	i	63.0*
O=C(N=Nc1c(O)n(C2OC(=O)c3ccccc32)c2ccccc12)c1ccco1 (stereo not drawn)	-14.2	nt	nt	nt	i	30.9*
O=C(C1Cc2ccccc2CN1S(=O)(=O)c1cccs1)N1CCCCC1 (stereo not drawn)	28.1*	3.2	2.2	1.3	i	-8.7
CCC1CC(C)(C(=O)Nc2ccc(S(N)(=O)=O)cc2)OC1=O (stereo not drawn)	-27.4	-0.4	0.0	-0.1	nt	+
O=C(OC1CCCCC1)c1ccc2c(c1)C1C=CCC1C(C(=O)O)N2 (stereo not drawn)	-15.1	-2.6	-2.3	-0.8	nt	39.5*
CCOC(=O)C1CCN(C(=O)c2cc3ccccc3oc2=O)CC1	-22.1	16.9	3.0	1.7	i	0.1
COC(=O)c1sc(N2C(=O)c3oc4ccccc4c(=O)c3C2c2cccs2)nc1C (stereo not drawn)	-10.8	0.9	-19.6	0.5	i	49.5*
CCOc1ccc(NC(=O)CC2C(=O)N(CC)C(=S)N2NC(=O)c2ccncc2)cc1 (stereo not drawn)	-20.3	nt	nt	nt	i	-11.3
COc1ccc(CN(C(=O)CSc2nnc(-c3ccc(F)cc3)o2)c2ccc(F)cc2)cc1	-16.4	11.1	30.6*	2.6	i	-11.4
C=C(C(=O)O)C1CCC2(C)CCCC(C)(O)C2C1 (stereo not drawn)	-31.4	nt	nt	nt	i	-0.8
N=C1/C(=C/c2cccs2)C(=O)N=C2SN=C(SCc3ccccc3)N12	-7.0	-0.8	34.8*	0.0	i	-27.3
O=C(NC(c1ccc(Cl)cc1)c1cc(Cl)c2cccnc2c1O)c1cccnc1 (stereo not drawn)	-8.0	39.1	-28.5	18.5	i	31.7*
CCn1nc(C)c(NC(=O)/C=C/c2ccc(OC)c(COc3ccc(Cl)cc3Br)c2)c1C	-17.6	9.8	-5.0	5.9	nt	71.4*
CC(=O)Nc1ccc(/C(C)=N/NS(=O)(=O)c2ccc(C)cc2)cc1	-19.5	3.9	7.6	0.4	nt	-0.6
O=C(NCCCc1nc2ccccc2[nH]1)c1ccc(F)cc1	-4.5	1.0	19.9	0.3	i	-7.3
CCOc1ccc(C(=O)Nc2cccc(C(=O)O)c2)cc1Cl	-27.2	1.5	7.9	0.7	i	1.8
CCOC(=O)C1=C(Cn2cnc3ccccc32)NC(=O)NC1c1cc(C)ccc1C (stereo not drawn)	-22.8	9.5	-4.3	1.4	i	-65.8
C/C(=N\NC(=O)c1ccccc1C)c1ccc(NC(=O)c2cccs2)cc1	6.6	-1.7	81.6*	0.0	nt	-6.1
CC(=O)Nc1ccc(Nc2c3c4c(cccc4n(C)c2=O)C(=O)c2ccccc2-3)cc1	-17.0	9.5	-1.8	10.2	?	-25.8
SMILES	Furin inhibitor	ABCG2 block	Arbovirus inh	ABCB1 inh	HSV augment	p47phox inh
COc1ccc(-c2nc(C3CCCCC3)no2)cc1OC	0.0	0.4	34.8*	0.0	i	-1.8
COc1ccccc1-c1cc(C(=O)N2CCc3ccccc3C2)c2ccccc2n1	-5.7	16.7	41.7*	6.5	nt	-25.6
CCOC(=O)C1=C(C)N(C)C(C)=C(C(=O)OCC)C1c1ccsc1	-13.7	9.9	-1.0	1.8	i	-9.3
C#CCNC(=O)C1=C[C@@H](C)[C@H](CCCO)[C@@H](OCC)O1	nt	nt	nt	nt	i	nt
COc1nc(Nc2nc3ccccc3c(=O)[nH]2)nc2ccc(C)cc12	-26.5	nt	nt	nt	i	31.1*
Cn1cccc1Cc1nnc(SCC(=O)Nc2ccc(F)cc2)n1-c1ccc(F)cc1	-14.3	-2.2	7.3	-2.6	i	-4.7
CCCNC(=O)CN1C(=O)NC(CCSC)C1=O (stereo not drawn)	-14.2	nt	nt	nt	i	-2.2
O=C1CCCC2=C1C(c1ccncc1)c1c(nc(SCc3ccccc3Cl)[nH]c1=O)N2 (stereo not drawn)	0.8	0.8	7.4	0.4	i	-19.1
CCOC(=O)c1c(-c2cccs2)csc1NC(=O)c1ccncc1	-34.2	4.5	-1.9	0.8	i	-3.5
CCC(C)(C)c1ccc(OCCCC[n+]2ccc(C)cc2)c(C(C)(C)CC)c1	-6.5	-2.1	-27.0	1.0	i	33.2*
O=C(O)/C(=C\c1ccc(-c2ccc(F)cc2)o1)c1ccccc1	-12.5	0.0	44.1*	-0.2	i	-14.0
Cc1ccc(CNC(=O)CCc2nc(-c3cccs3)no2)cc1	-24.8	3.0	-5.1	0.5	i	199.6*
Oc1ccc(Br)cc1-c1nc2cnccn2c1NC1CCCC1	-5.2	21.5	61.9*	0.4	i	nt
CCN1C(=O)C2C(c3ccc(O)c(OC)c3)NC(C)(C(=O)OC)C2C1=O (stereo not drawn)	-30.4	-0.4	5.1	0.0	i	38.4*
N#C/C(=C\C1=C(N2CCOCC2)C(=C\c2ccc(Cl)cc2)/CC1)C(=O)Nc1ccccc1F	-14.6	11.3	-24.9	8.1	i	-254.1
COc1ccc(CCNC(=O)Cn2c(=O)[nH]c3ccsc3c2=O)cc1OC	-36.9	-1.3	3.8	0.4	i	-4.8
Cn1ccnc1C(O)c1ccccc1 (stereo not drawn)	-10.0	-0.7	6.6	-0.3	i	0.9
O=C(Nc1cccc2ncccc12)c1ccc(OCc2ccccc2)cc1	-17.2	14.3	4.0	1.4	i	-7.3
COc1ccc2nc(SCCN(C)C)[nH]c2c1	-15.0	3.0	12.8	0.5	i	3.4

Assay outcomes as filed in PubChem.
